Assays:
[1] = test system: CCRF-CEM; test: Cytotoxicity against human CEM cells assessed as decrease in cell viability; format: cell-based
[2] = test system: Human immunodeficiency virus 1; test: Antiviral activity against HIV1 3B/Lai infected in human CEM cells assessed as inhibition of virus-induced cytopathicity after 4 days; format: functional, organism-based; conditions: Human immunodeficiency virus 1, 3B/Lai, CCRF-CEM, 96 h
Method in brief: (§1)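 Human CEM cells (~3 × 10^5 cells/mL) infected with 100 CCID50 per mL of HIV-1(IIIB) or HIV-2(ROD), then seeded into wells holding compound dilutions. Incubated 4 days at 37°C. Giant cell formation was scored microscopically.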

[3] = test system: MT4; test: Cytotoxicity against human MT4 cells assessed as inhibition of cell proliferation; format: cell-based
[4] = test system: Human alphaherpesvirus 1; test: Antiviral activity against HSV1 KOS infected in HEL cells assessed as inhibition of virus-induced cytopathicity; format: functional, organism-based; conditions: Human alphaherpesvirus 1, KOS
Method in brief: (§2)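 Confluent human embryonic lung fibroblast monolayers inoculated with 100 CCID50 virus. After 1–2 h adsorption, residual virus was removed and cultures were incubated with varying compound concentrations. Cytopathicity was scored once untreated infected controls reached full cytopathicity.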

[5] = test system: MT4; test: Cytotoxicity against human MT4 cells assessed as decrease in cell viability; format: cell-based
Method in brief: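 MT-4 viability was measured by automated propidium iodide-based cell counting, enumerating total and dead cells in untreated and compound-treated cultures.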

[6] = Cytotoxicity against HEL cells assessed as concentration required to cause alteration in cell alteration by microscopically; format: cell-based; conditions: human
[7] = test system: Human immunodeficiency virus 2; test: Antiviral activity against HIV2 ROD infected in human CEM cells assessed as inhibition of virus-induced cytopathicity after 4 days; format: functional, organism-based; conditions: Human immunodeficiency virus 2, ISOLATE ROD, CCRF-CEM, 96 h; method in brief: as §1
[8] = test system: Human immunodeficiency virus 1; test: Antiviral activity against HIV1 3B/Lai infected in human MT4 cells assessed as suppression of p24 production after 3 days; format: functional, organism-based; conditions: Human immunodeficiency virus 1, 3B/Lai, MT4, 72 h
Method in brief: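 MT-4 cells (1 × 10^4 cells/mL) in fresh medium infected with X4LAI.04 stock, 10 μL (0.7 ng p24) per mL of cell suspension. Mixed with medium carrying compound dilutions and kept at 37°C. After 3 days, p24 was measured in culture supernatants.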

[9] = test system: Human alphaherpesvirus 2; test: Antiviral activity against HSV2 G infected in HEL cells assessed as inhibition of virus-induced cytopathicity; format: functional, organism-based; conditions: Human alphaherpesvirus 2, strain G; method in brief: as §2
[10] = test system: Human alphaherpesvirus 1; test: Antiviral activity against acyclovir […]-resistant thymidine kinase-deficient HSV1 KOS infected in HEL cells assessed as inhibition of virus-induced cytopathicity; format: functional, organism-based; conditions: Human alphaherpesvirus 1, KOS; method in brief: as §2
[11] = test system: HEL; test: Cytotoxicity against HEL cells assessed as inhibition of cell proliferation; format: cell-based; conditions: Homo sapiens

SMILES | IC50 [1] [µM] | EC50 [2] [µM] | CC50 [3] [µM] | EC50 [4] [µM] | IC50 [5] [µM] | MCC [6] [µM] | EC50 [7] [µM] | EC50 [8] [µM] | EC50 [9] [µM] | EC50 [10] [µM] | IC50 [11] [µM]
C[C@H](NP(=O)(OCCOCn1cnc2c(=O)[nH]c(N)nc21)Oc1ccccc1)C(=O)OCc1ccccc1 (stereo partly drawn) | 42 | 16 | > 150 | 8 | 33.8 | > 50 | 11 | 5.7 | 4 | 15 | 91
COC(=O)[C@H](C)NP(=O)(OCCOCn1cnc2c(=O)[nH]c(N)nc21)Oc1cccc2ccccc12 (stereo partly drawn) |  | 10 | > 150 | 16 | 18.7 | > 50 | 13 | 4.7 | 10 | 79 | > 100
COC(=O)[C@H](C)NP(=O)(OCCOCn1cnc2c(=O)[nH]c(N)nc21)Oc1ccccc1 (stereo partly drawn) |  | 17 |  | 20 |  | > 100 | 26 | 15 | 16 | 79 | 
C[C@H](NP(=O)(OCCOCn1cnc2c(=O)[nH]c(N)nc21)Oc1cccc2ccccc12)C(=O)OCc1ccccc1 (stereo partly drawn) |  | 15 |  | 2 | > 150 | ≥ 20 | 8.9 | 0.8 | 1.4 | 10 | 20
CC(C)(NP(=O)(OCCOCn1cnc2c(=O)[nH]c(N)nc21)Oc1cccc2ccccc12)C(=O)OCc1ccccc1 (stereo not drawn) | > 100 | ≥ 100 |  | 2.4 |  | > 50 | 79 |  | 1.6 | 3.2 | > 100
CN(C)/C=N/c1nc2c(ncn2COCCOP(=O)(Oc2ccccc2)N2CCC[C@H]2C(=O)OCc2ccccc2)c(=O)[nH]1 (stereo partly drawn) | 45 | > 20 | 90 |  | > 150 |  | > 20 | 30 |  |  | 
CN(C)/C=N/c1nc2c(ncn2COCCOP(=O)(NC(C)(C)C(=O)OCc2ccccc2)Oc2ccccc2)c(=O)[nH]1 (stereo not drawn) | > 100 | > 100 | > 150 |  | > 150 |  | > 100 | 70 |  |  | 
CCCOC(=O)[C@H](C)NP(=O)(OCCOCn1cnc2c(=O)[nH]c(N)nc21)Oc1cccc2ccccc12 (stereo partly drawn) |  | 6.6 |  | 5.5 |  | ≥ 50 | 24 | 10 | 1.9 | 16 | 68
COC(=O)[C@@H](NP(=O)(OCCOCn1cnc2c(=O)[nH]c(N)nc21)Oc1cccc2ccccc12)C(C)C (stereo partly drawn) | > 100 | > 100 |  | > 100 |  | > 100 | > 100 |  | > 100 | > 100 | 
CN(C)/C=N/c1nc2c(ncn2COCCOP(=O)(NC(C)(C)C(=O)OCc2ccccc2)Oc2cccc3ccccc23)c(=O)[nH]1 (stereo not drawn) | 40 | > 20 | 45 |  | 140 |  | > 20 | 15 |  |  | 
COC(=O)[C@@H](NP(=O)(OCCOCn1cnc2c(=O)[nH]c(/N=C/N(C)C)nc21)Oc1cccc2ccccc12)C(C)C (stereo partly drawn) | > 100 | > 100 | > 150 |  | > 150 |  | > 100 | > 150 |  |  | 
Nc1nc2c(ncn2COCCOP(=O)(NC(Cc2ccccc2)C(=O)OCc2ccccc2)Oc2ccccc2)c(=O)[nH]1 (stereo not drawn) |  | 26 |  | 17 |  | > 50 | 34 | 16 | 8 |  | 87
CC(C)OC(=O)[C@H](C)NP(=O)(OCCOCn1cnc2c(=O)[nH]c(N)nc21)Oc1ccccc1 (stereo partly drawn) | > 100 |  | > 150 | 10 | > 150 | > 50 | > 100 | > 150 | 8.5 | 27 | > 100
C[C@@H](NP(=O)(OCCOCn1cnc2c(=O)[nH]c(N)nc21)Oc1ccccc1)C(=O)OCc1ccccc1 (stereo partly drawn) | ≥ 250 |  |  | 2 |  | > 100 | > 250 |  | 1.4 | 23 | 
Nc1nc2c(ncn2COCCOP(=O)(Oc2ccccc2)N2CCC[C@H]2C(=O)OCc2ccccc2)c(=O)[nH]1 (stereo partly drawn) | > 100 | > 20 |  | > 100 |  | > 100 | > 20 |  | > 100 | > 100 | > 100
CCOC(=O)[C@H](C)NP(=O)(OCCOCn1cnc2c(=O)[nH]c(N)nc21)Oc1cccc2ccccc12 (stereo partly drawn) | 32 | 12 | > 150 | 32 | 12 | > 150 | 42 | 1.7 | 9.5 | 32 | > 100
CC(C)[C@H](NP(=O)(OCCOCn1cnc2c(=O)[nH]c(N)nc21)Oc1ccccc1)C(=O)OCc1ccccc1 (stereo partly drawn) | ≥ 100 | > 50 |  | 2 |  | > 100 | > 50 |  | 0.85 | 7.5 | 
CCOC(=O)[C@@H](NP(=O)(OCCOCn1cnc2c(=O)[nH]c(N)nc21)Oc1cccc2ccccc12)C(C)C (stereo partly drawn) | > 100 | > 100 |  | 51 |  | > 100 | > 100 |  | 32 | 42 | 
C[C@H](NP(=O)(OCCOCn1cnc2c(=O)[nH]c(N)nc21)Oc1cccc2ccccc12)C(=O)OC(C)(C)C (stereo partly drawn) | > 100 | > 100 | > 150 | > 100 | > 150 | > 50 | > 100 | > 150 | 50 | > 100 | > 100
CC(C)OC(=O)[C@H](C)NP(=O)(OCCOCn1cnc2c(=O)[nH]c(N)nc21)Oc1cccc2ccccc12 (stereo partly drawn) | 36 | 6.2 | > 150 | 15 | 72.5 | > 50 | 12 | 5.4 | 10 | ≥ 45 | > 100
COC(=O)[C@H](NP(=O)(OCCOCn1cnc2c(=O)[nH]c(N)nc21)Oc1cccc2ccccc12)C(C)C (stereo partly drawn) | > 100 | > 100 |  | > 100 |  | > 100 | > 100 |  | > 100 | > 100 | 
C[C@H](NP(=O)(OCCOCn1cnc2c(=O)[nH]c(N)nc21)Oc1ccc(F)cc1)C(=O)OCc1ccccc1 (stereo partly drawn) | 76 |  |  | 0.9 |  | > 100 | > 20 |  | 0.5 | 1.5 | 
CC[C@H](C)[C@H](NP(=O)(OCCOCn1cnc2c(=O)[nH]c(N)nc21)Oc1ccccc1)C(=O)OCc1ccccc1 (stereo partly drawn) |  | > 20 |  | 1.1 |  | > 100 | > 20 |  | 1.1 | 1.4 | 
Nc1nc2c(ncn2COCCOP(=O)(NCC(=O)OCc2ccccc2)Oc2ccccc2)c(=O)[nH]1 (stereo not drawn) | > 100 | > 100 |  | 3 |  | > 100 | > 100 |  | 0.8 | 9 | 
CC(C)(NP(=O)(OCCOCn1cnc2c(=O)[nH]c(N)nc21)Oc1ccccc1)C(=O)OCc1ccccc1 (stereo not drawn) | > 100 |  | > 150 | 1.4 | > 150 | > 100 | > 100 | 7 | 0.8 | 5.5 | 
CC(C)C[C@H](NP(=O)(OCCOCn1cnc2c(=O)[nH]c(N)nc21)Oc1ccccc1)C(=O)OCc1ccccc1 (stereo partly drawn) | > 20 | > 20 | 17 | 0.8 | > 150 | > 100 | > 20 | 0.8 | 0.7 | 1.4 | 
Nc1nc2c(ncn2COCCO)c(=O)[nH]1 [ACYCLOVIR] | > 250 | > 250 | > 250 |  | > 250 | > 100 | > 250 |  |  |  | 

From ChEMBL document CHEMBL1153518 (J Med Chem, 2009)
